Nine molecules from publication PMC4436074 (mBio, 2015) can be followed below.

Structures can show the parent of a compound that is named as a salt. Where two headings read alike, the source gives them in different places.

Experiment [1] concerns the target FITC-SHP2-C8 (Streptococcus pyogenes). The experiment is described as follows: fluorescence polarisation. (Polarisation of emitted light reports the rotation of a fluorescent probe.)
In experiment [2] the test system is Rgg2/3-regulated promoter Pshp2-luxAB (BNL148). Put plainly: Pshp2-luxAB luciferase reporter assay, strain BNL148, sSHP2-C8 induced. The note with it: for inhibition of SHP-induced light production (transcription): 10 µM compound with 10 nM SHP2-C8, BNL148; for IC50: Streptococcus pyogenes. Format: cell-based, S. pyogenes. For orientation: A reporter such as luciferase makes a cellular process visible.

The next experiment has as its system Rgg3. It counts as binding, Streptococcus pyogenes. The note with it: HTS, duplicate; 0.1 µl of 10 mM compound in 30 µl; 180 nM His6-Sumo-Rgg3, 10 nM FITC-SHP2-C8. The gist of the method: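 Approved-drug library (1,280 compounds, DMSO stocks) pinned into assay mix of 1× PBS, 0.1 mg/ml BSA, 0.01% Triton X-100 and 5 mM DTT. Plates were shaken 20 s, then held 15 min at room temperature, and polarization was read at ex 485/em 535 nm. Each plate had 32 DMSO negative-control wells and 32 unlabeled SHP2-C8 (1 mM stock) positive-control wells. % inhibition was scaled between the per-plate control means, and plate Z′ was computed.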

The target of experiment [3] is T1, ComR (Streptococcus mutans serotype c, UniProt Q8DWI6).
T1 sequence (Q8DWI6 1-304): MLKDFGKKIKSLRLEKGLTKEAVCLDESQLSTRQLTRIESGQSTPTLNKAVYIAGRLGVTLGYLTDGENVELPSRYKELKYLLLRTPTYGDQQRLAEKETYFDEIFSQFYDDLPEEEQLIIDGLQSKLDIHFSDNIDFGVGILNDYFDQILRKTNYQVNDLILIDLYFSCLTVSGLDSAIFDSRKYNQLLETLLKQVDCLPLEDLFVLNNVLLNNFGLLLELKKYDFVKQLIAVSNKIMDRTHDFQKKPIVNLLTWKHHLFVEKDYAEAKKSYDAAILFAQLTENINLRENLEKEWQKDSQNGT
It counts as binding, S. mutans. As to conditions: read-out: ComR Avg % inhibition.

In another experiment the test system is S. pyogenes cultures. Put plainly: Bacterial growth curves. The note with it: 10 µM compound with 10 nM sSHP2-C8, 37°C. Format: cell-based. In short, it runs like this:
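S. pyogenes grown at 37°C in chemically defined medium (CDM) to OD600 0.1, then given 10 nM SHP2-C8 alone or with 10 µM test compound. OD600 read every 30 min for 8 h.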

The target of a further experiment is FITC-XIP (S. mutans). The experiment is described as follows: fluorescence polarisation.
The test system of experiment [4] is Rgg-SHP quorum-sensing pathway, Pshp-luxAB. The experiment is described as follows: Pshp-luxAB reporter in S. porcinus NCTC 10999. It counts as cell-based. The note with it: 5 µM antagonist. In short, it runs like this:
(§1)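 Reporter strains carry shp-promoter–luxAB fusions on a pLZ12-spec plasmid: Pshp1520 in GBS A909, Pshp2 in GGS, Pshp3 in S. porcinus. S. porcinus was given synthetic SHP. Strains grown in CDM to OD600 0.1 and exposed to 5 µM antagonist. Decanal (1% in mineral oil) supplied as vapour. OD600 and luminescence read at 37°C every 15 min for 8 h; relative luminescence taken as maximum cps/OD600.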

Experiment [5] has as its system S. pyogenes strain NZ131 biofilm. The experiment is described as follows: SHP-dependent biofilm assay, crystal violet staining, strain NZ131. Format: cell-based. As to conditions: 10 nM SHP2-C8, 20 h. In short, it runs like this:
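NZ131 grown overnight in THY at 30°C, diluted 1:100 into CDM, grown at 37°C to late exponential phase, back-diluted to OD600 0.02 in CDM with 10 nM SHP2-C8 and 2-fold dilutions of test compound (5 to 0.156 µM); 0.1% DMSO controls. At OD600 ~0.1 plated in duplicate, 20 h at 37°C, 5% CO2. Saline wash, dry-fixed, 0.2% crystal violet, A595; ≥3 independent experiments, standard errors.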

In experiment [6] the test system is ComR-XIP QS system, PsigX-luxAB. The experiment is described as follows: PsigX-luxAB reporter. It counts as cell-based, S. pyogenes. The note with it: 10 µM compound, 100 nM XIP, MGAS315(pWAR200). The gist of the method:
(§2)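 PsigX-luxAB reporter strains grown in CDM to OD600 0.1 and incubated with 10 µM test compound plus 100 nM XIP. Decanal (1% in mineral oil) supplied as vapour; sealed plate shaken at 37°C. OD600 and luminescence read every 15 min for 8 h; relative luminescence taken as maximum cps/OD600.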

Experiment [7] addresses T1, ComR. It counts as binding, S. mutans. As to conditions: competition with FITC-XIP.
Experiment [8] deals with Rgg-SHP quorum-sensing pathway, Pshp-luxAB. The experiment is described as follows: Pshp-luxAB reporter in S. agalactiae A909. Format: cell-based. The note with it: S. agalactiae (GBS), 5 µM antagonist. The gist of the method: as §1
The test system is the same in experiment [9]. The experiment is described as follows: Pshp-luxAB reporter in S. dysgalactiae GGS-LT1. Format: cell-based. As to conditions: 5 µM antagonist. In short, it runs like this: as §1
The test system of another experiment is RopB. Put plainly: PspeB-luxAB reporter, NZ131. It counts as cell-based, S. pyogenes. As to conditions: C medium; 10 µM CsA or valspodar; 300 mM NaCl. The gist of the method:
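PspeB-luxAB reporter (speB upstream region–luxAB, integrated) grown in C medium to exponential phase (OD600 0.1). Test compound added at 10 µM; 300 mM NaCl used as the suppressing condition. Decanal vapour supplied; 37°C with shaking. OD600 and luminescence read every 15 min for 8 h; relative luminescence taken as maximum cps/OD600.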

In experiment [10] the test system is ComR-XIP QS system, PsigX-luxAB. The experiment is described as follows: PsigX-luxAB reporter. It counts as cell-based, S. mutans. The note with it: 10 µM compound, 100 nM XIP, UA159(pWAR304). In short, it runs like this: as §2
The subject of a further experiment is Rgg2. The experiment is described as follows: Pshp2-luxAB luciferase reporter assay, Δrgg3 strain BNL178. Format: cell-based, S. pyogenes. In short, it runs like this: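 Pshp2-luxAB reporter strains grown in CDM to exponential phase (OD600 0.1). Cultures dispensed into wells with 10 nM SHP2-C8 alone or with test compound: 10 µM for the Δrgg3 strain BNL178, 5 µM CsA for the other strains. Decanal (1% in mineral oil) supplied as vapour; plate sealed and shaken continuously at 37°C. OD600 and luminescence read every 15 min for 8 h; relative luminescence taken as maximum cps/OD600.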

Experiment [11] has as its target His6-SUMO-Rgg3 (Streptococcus pyogenes). Put plainly: fluorescence polarisation.
The mark [12] stands for this setting: read-out: IC50, luciferase assay dose-response.

The term Kd denotes the constant that tells how readily two partners part at equilibrium. Read a low Kd as tighter binding. As for His6-SUMO-Rgg3 (receptor), the dissociation constant Kd in experiment [1] was determined as 160 nM.
For orientation: inhibition means the percentage by which the read-out fell short of the control. Regarding `CCCc1nc(C(C)(C)O)c(C(=O)O)n1Cc1ccc(-c2ccccc2-c2nnn[nH]2)cc1` [Olmesartan], the “inhibition of SHP-induced light production (transcription)” value (“inhibition … (transcription)” for short) in experiment [2] is “less than 50%”. Also, the “Rgg3 Avg % inhibition” value in the experiment on Rgg3 was 73%. For the same molecule, the inhibition on ComR [3] came to 1%.
For orientation: IC50 means the concentration that gives 50% inhibition. Consider `CCC(C)(C)C(=O)O[C@H]1C[C@@H](C)C=C2C=C[C@H](C)[C@H](CC[C@@H]3C[C@@H](O)CC(=O)O3)[C@H]21` [Simvastatin], for which, in experiment [2], the “inhibition … (transcription)” value is “less than 50%”. Also, in experiment [2] (setting [12]), the IC50 is greater than 10000 nM. Further, the “Rgg3 Avg % inhibition” value with Rgg3 stood at 85%. For the same molecule, the inhibition at ComR [3] turned out to be 10%. For the same molecule, the “effect on culture growth” value in the experiment with S. pyogenes cultures is listed as “inhibited culture growth”.
Turning to His6-ComR (S. mutans UA159) (receptor), the Kd in the experiment with FITC-XIP (S. mutans) stood at 1000 nM.
As to `C/C=C/C[C@@H](C)C(=O)[C@H]1C(=O)N[C@@H](C(C)C)C(=O)N(C)CC(=O)N(C)[C@@H](CC(C)C)C(=O)N[C@@H](C(C)C)C(=O)N(C)[C@@H](CC(C)C)C(=O)N[C@@H](C)C(=O)N[C@H](C)C(=O)N(C)[C@@H](CC(C)C)C(=O)N(C)[C@@H](CC(C)C)C(=O)N(C)[C@@H](C(C)C)C(=O)N1C` [Valspodar, [3′-keto-Bmt1-Val2]-cyclosporine], the “inhibition … (transcription)” value in experiment [2] is on record as “completely abolished light production”. Moreover, the half-maximal inhibitory concentration (IC50) in experiment [2] (read-out: IC50 (nM), luciferase assay dose-response) was 252 nM; in experiment [2] (setting [12]), 500 nM. In addition, the “fold inhibition of light production” value is “at least 5 fold” in experiment [4] (S. porcinus (GES), sSHP stimulated); “at least 5 fold” in [8]; “at least 5 fold” in experiment [9]. Besides, the “effect on the S. porcinus strain (in words)” value in experiment [4] (S. porcinus) was “only a moderate effect”. In addition, the “concentration sufficient to prevent SHP-dependent biofilm development” value in [5] turned out to be 0.312 µM. Further, the “effect on light production of PsigX-luxAB” value in experiment [6] and in [10] was “not affected” throughout. Moreover, the “binding to ComR” value at ComR [7] is reported as “did not bind to ComR”. In the experiment on RopB, the “effect on activation of PspeB (luciferase activity)” value is “unable to block activation of PspeB”. Further, in the experiment with Rgg2, the “inhibition of transcription in strain with only Rgg2 present” value was “effective at inhibiting transcription”. In addition, the “effect on culture growth” value with S. pyogenes cultures is recorded as “do not display toxic effects on GAS growth”.
`CC(C)(C)NC(=O)[C@@H]1C[C@@H]2CCCC[C@@H]2CN1C[C@@H](O)[C@H](Cc1ccccc1)NC(=O)[C@H](CC(N)=O)NC(=O)c1ccc2ccccc2n1` [Saquinavir mesylate]: in experiment [2] (setting [12]), the IC50 was greater than 10000 nM. Moreover, in the experiment with Rgg3, the “Rgg3 Avg % inhibition” value is 84%. For the same molecule, the inhibition at ComR [3] amounted to 13%.
For the molecule `[Cl-].[Na+]` [NaCl], the “effect on activation of PspeB (luciferase activity)” value in the experiment on RopB was “abolished luciferase activity”.
`CCCc1nc2c(C)cc(-c3nc4ccccc4n3C)cc2n1Cc1ccc(-c2ccccc2C(=O)O)cc1` [Telmisartan]: in [2], the “inhibition … (transcription)” value is given as “less than 50%”. Further, in the experiment on Rgg3, the “Rgg3 Avg % inhibition” value turned out to be 99%. Further, the inhibition at ComR [3] stood at 3%.
On to DILIIVGG [SHP2-C8 (unlabeled synthetic peptide)], for which the Kd in [11] is 220 nM.
